These results are taken from ChEMBL document CHEMBL2321813, “Discovery of allosteric modulators of factor XIa by targeting hydrophobic domains adjacent to its heparin-binding site” (J Med Chem, 2013).

In assay [1] the target is T1, Coagulation factor XI (Homo sapiens, UniProt P03951). The assay can be described thus: Inhibition of human factor 11a using S2366 as substrate after 10 mins by spectrophotometry. In outline: (§1)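 FXIa at 0.765 nM (final) preincubated 10 min at 37 °C with compound (12 serial dilutions) in 50 mM Tris-HCl pH 7.4, 150 mM NaCl, 0.1% PEG8000, 0.02% Tween80. S2366 (345 μM final) then added. Initial rate read at 405 nm. Fractional residual activity fit to a logistic equation for IC50, Hill slope and ΔY.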

In assay [2] the target is T1, Coagulation factor XI. The assay can be described thus: Inhibition of human factor 11a using S2366 as substrate assessed as residual protease activity after 10 mins by spectrophotometry. In outline: as §1
For assay [3], the target named is T1, Coagulation factor XI. The assay can be described thus: Binding affinity to human factor 11a-DEGR by spectrofluorometry. In outline: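 Fluorescence titration of active-site dansylated FXIa (FXIa-DEGR, 250 nM) with aliquots of sulfated QAO in 50 mM Tris-HCl pH 7.4, 150 mM NaCl, 0.1% PEG8000 at 37 °C. Emission monitored at 547 nm (λex 345 nm). Change in fluorescence fit to the Hill equation to give apparent KD.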

Another assay concerns Plasma. The assay can be described thus: Anticoagulant activity in human plasma assessed as concentration required to double activated partial thromboplastin time. The class given is functional. In outline: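 Citrated pooled normal human plasma. APTT: 10 μL compound mixed with 90 μL plasma and 100 μL prewarmed APTT reagent (0.2% ellagic acid), incubated 4 min at 37 °C, then clotting started with 100 μL prewarmed 25 mM CaCl2. Vehicle control was deionized water and/or organic vehicle. Clot time was read on a fibrometer. Data fit to a quadratic trend line to get the concentration doubling clotting time. Run in duplicate.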

Assay [4] addresses Chymotrypsinogen A (Bos taurus) (UniProt P00766). The assay can be described thus: Inhibition of bovine alpha-chymotrypsin assessed as residual protease activity at 500 uM after 10 mins by spectrophotometry.
Assay [5] addresses T2, Serine protease 1 (Bos taurus) (UniProt P00760).
T2 sequence (whole entry): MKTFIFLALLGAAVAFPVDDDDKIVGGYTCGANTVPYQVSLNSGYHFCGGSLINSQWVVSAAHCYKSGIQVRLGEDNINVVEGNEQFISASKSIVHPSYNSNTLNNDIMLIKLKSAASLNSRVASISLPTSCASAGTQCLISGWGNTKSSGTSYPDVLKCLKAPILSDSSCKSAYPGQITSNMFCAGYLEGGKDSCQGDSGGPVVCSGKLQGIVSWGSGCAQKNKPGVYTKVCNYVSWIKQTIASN
The assay can be described thus: Inhibition of bovine trypsin assessed as residual protease activity at 500 uM after 10 mins by spectrophotometry.

The target of assay [6] is Coagulation factor X (Homo sapiens) (UniProt P00742). The assay can be described thus: Inhibition of human factor 10a assessed as residual protease activity at 500 uM after 10 mins by spectrophotometry.
For assay [7], the target named is Prothrombin (Homo sapiens) (UniProt P00734). The assay can be described thus: Inhibition of human thrombin assessed as residual protease activity at 500 uM after 10 mins by spectrophotometry.
For assay [8], the system named is HEK293. The assay can be described thus: Inhibition of human recombinant factor 11a catalytic domain Lys529Ala/Arg530Ala/Arg532Ala triple mutant transfected in HEK293 cells using S2366 as substrate assessed as residual protease activity at 3 uM after 10 mins by spectrophotometry. In short, it runs like this:
(§2)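 Full-length wild-type FXIa, FXIa catalytic domain, and the Lys529Ala/Arg530Ala/Arg532Ala catalytic domain mutant were recombinant proteins from stably transfected HEK-293 cells, activated with FXIIa. Residual activity was measured by S2366 hydrolysis with 3 μM compound, with or without 30 μM Polybrene.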

The target of assay [9] is T1, Coagulation factor XI. The assay can be described thus: Inhibition of human recombinant factor 11a catalytic domain transfected in HEK293 cells using S2366 as substrate assessed as residual protease activity at 3 uM after 10 mins by spectrophotometry. In outline:
as §2

The target of assay [10] is T1, Coagulation factor XI. The assay can be described thus: Inhibition of human wild type full length factor 11a transfected in HEK293 cells using S2366 as substrate assessed as residual protease activity at 3 uM after 10 mins by spectrophotometry. In short, it runs like this:
as §2

Assay [11] has as its system HEK293. The assay can be described thus: Inhibition of human recombinant factor 11a catalytic domain Lys535Ala/Lys539Ala double mutant transfected in HEK293 cells. The class given is cell-based.
The species entered for assay [12] is Homo sapiens. The assay can be described thus: Ratio of IC50 for human recombinant factor 11a catalytic domain Lys529Ala/Arg530Ala/Arg532Ala triple mutant to IC50 for human recombinant factor XIa catalytic domain. In outline:
(§3)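 Recombinant FXI catalytic domain constructs (wild type, Arg530Ala, Lys529Ala/Arg530Ala/Arg532Ala) were expressed stably in HEK-293 cells. […] Inhibition was measured by S2366 hydrolysis in 50 mM Tris-HCl pH 7.4, 150 mM NaCl, 0.1% PEG8000, 0.02% Tween80 at 37 °C. Dose-response data were fit to the logistic equation.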

Assay [13] is filed under the species Homo sapiens. The assay can be described thus: Ratio of IC50 for human recombinant factor 11a catalytic domain Arg530Ala mutant to IC50 for human recombinant factor XIa catalytic domain. In short, it runs like this: as §3
Assay [14] concerns the target T1, Coagulation factor XI. The assay can be described thus: Inhibition of human recombinant factor 11a catalytic domain. In short, it runs like this: as §3

The source made the active and inactive calls. No cut-off for these calls is given here. Bounds are passed on as bounds.

T1 sequence (P03951 19-387 limits assumed): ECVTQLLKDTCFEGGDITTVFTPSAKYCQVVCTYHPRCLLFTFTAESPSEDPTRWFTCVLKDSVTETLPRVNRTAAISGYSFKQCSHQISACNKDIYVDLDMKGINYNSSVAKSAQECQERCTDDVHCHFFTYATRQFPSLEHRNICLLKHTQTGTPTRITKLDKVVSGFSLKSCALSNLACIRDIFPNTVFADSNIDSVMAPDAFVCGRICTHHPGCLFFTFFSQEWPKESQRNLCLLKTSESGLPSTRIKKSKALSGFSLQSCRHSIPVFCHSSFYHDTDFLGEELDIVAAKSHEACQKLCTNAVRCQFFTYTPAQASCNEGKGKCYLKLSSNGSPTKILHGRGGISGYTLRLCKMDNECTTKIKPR
T1 sequence (P03951 388-625 limits assumed): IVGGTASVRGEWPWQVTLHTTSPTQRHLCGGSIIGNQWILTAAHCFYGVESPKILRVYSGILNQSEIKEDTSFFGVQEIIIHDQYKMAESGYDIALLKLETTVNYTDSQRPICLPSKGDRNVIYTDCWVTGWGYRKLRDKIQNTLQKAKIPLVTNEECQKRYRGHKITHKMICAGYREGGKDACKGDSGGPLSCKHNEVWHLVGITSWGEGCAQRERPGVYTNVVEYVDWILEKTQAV
Coagulation factor X (Homo sapiens), sequence (P00742 41-179 limits assumed): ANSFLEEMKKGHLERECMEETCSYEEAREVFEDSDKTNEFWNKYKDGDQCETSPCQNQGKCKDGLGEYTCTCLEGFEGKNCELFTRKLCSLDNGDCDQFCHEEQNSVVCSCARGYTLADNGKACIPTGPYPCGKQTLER
Coagulation factor X (Homo sapiens), sequence (P00742 235-488 limits assumed): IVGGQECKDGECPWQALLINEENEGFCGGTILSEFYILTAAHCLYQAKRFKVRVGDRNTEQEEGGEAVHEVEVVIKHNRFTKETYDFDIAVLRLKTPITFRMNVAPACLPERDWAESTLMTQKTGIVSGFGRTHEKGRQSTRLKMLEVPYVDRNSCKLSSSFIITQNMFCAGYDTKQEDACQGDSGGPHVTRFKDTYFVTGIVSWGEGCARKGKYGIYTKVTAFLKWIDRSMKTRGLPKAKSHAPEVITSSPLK

In general, IC50 refers to the concentration that gives 50% inhibition. Read a high IC50 as lower potency. On Coagulation factor XI [1], `O=c1c2ccccc2nc(-c2ccc(OS(=O)(=O)O)cc2)n1Cc1cn(CCn2cc(Cn3c(-c4ccc(OS(=O)(=O)O)cc4)nc4ccccc4c3=O)nn2)nn1` came in with a concentration for half-maximal inhibition (IC50) of 305 µM. Further, the Efficacy at Coagulation factor XI [2] stood at 98%.

In the case of `COc1cc(-c2nc3ccccc3c(=O)n2CCCCn2cc(Cn3c(-c4ccc(OS(=O)(=O)O)c(OC)c4)nc4ccccc4c3=O)nn2)ccc1OS(=O)(=O)O`, the IC50 against Coagulation factor XI [1] was found to be 139 µM. At Coagulation factor XI [2], the Efficacy came to 95%.

On Coagulation factor XI [1], `COc1cc(OS(=O)(=O)O)cc2oc(-c3ccc(OS(=O)(=O)O)c(OCc4cn(CCCCn5c(-c6cc(OC(C)=O)cc(OS(=O)(=O)O)c6)nc6ccccc6c5=O)nn4)c3)c(OS(=O)(=O)O)c(=O)c12` displayed an IC50 of 407 µM. Further, at Coagulation factor XI [2], the Efficacy is 90%.

In general, Kd refers to a measure of binding affinity in units of concentration. High values mean lower affinity, low ones higher affinity. The compound `O=c1c2ccccc2nc(-c2cccc(OS(=O)(=O)O)c2)n1CCCCn1cc(Cn2c(-c3ccc(OS(=O)(=O)O)cc3)nc3ccccc3c2=O)nn1` had an IC50 at Coagulation factor XI [1] of 91 µM. The same compound returned a Kd on Coagulation factor XI [3] of 91 µM. Moreover, the Efficacy on Coagulation factor XI [2] stood at 103%.

In the case of `CC(=O)Oc1cc(OS(=O)(=O)O)cc(-c2nc3ccccc3c(=O)n2CCCCn2cc(Cn3c(-c4cc(O)cc(OS(=O)(=O)O)c4)nc4ccccc4c3=O)nn2)c1`, the concentration for half-maximal inhibition (IC50) on Coagulation factor XI [1] was determined as 153 µM. For the same compound, on Coagulation factor XI [2], the Efficacy is 96%.

In turn, `COc1cc(-c2nc3ccccc3c(=O)n2CCCCn2cc(Cn3c(-c4cccc(OS(=O)(=O)O)c4)nc4ccccc4c3=O)nn2)ccc1OS(=O)(=O)O` showed a half-maximal inhibitory concentration (IC50) on Coagulation factor XI [1] of 182 µM. In addition, on Coagulation factor XI [2], the Efficacy was 88%.

`O=c1c2ccccc2nc(-c2ccc(OS(=O)(=O)O)cc2)n1CCCCCn1nncc1Cn1c(-c2ccc(OS(=O)(=O)O)cc2)nc2ccccc2c1=O`: on Coagulation factor XI [2], the Efficacy is 94%.

`O=c1c2ccccc2nc(-c2ccc(OS(=O)(=O)O)cc2)n1CCCCn1cc(Cn2c(-c3ccc(OS(=O)(=O)O)cc3)nc3ccccc3c2=O)nn1` displayed an IC50 against Coagulation factor XI [1] of 82 µM. This compound came in with a Kd on Coagulation factor XI [3] of 84 µM. Moreover, the 2aPTT with Plasma was determined as 979 µM. The inhibition entry in assay [4], in [5], in assay [6] and in assay [7] was “inactive” throughout. Moreover, on Coagulation factor XI [2], the Efficacy stood at 91%.

In turn, `O=c1c2ccccc2nc(-c2cccc(OS(=O)(=O)O)c2)n1CCCn1cc(Cn2c(-c3cccc(OS(=O)(=O)O)c3)nc3ccccc3c2=O)nn1` came in with a half-maximal inhibitory concentration (IC50) at Coagulation factor XI [1] of 320 µM. Further, on Coagulation factor XI [2], the Efficacy stood at 91%.

As to `COc1cc(OS(=O)(=O)O)cc2oc(-c3ccc(OS(=O)(=O)O)c(OCc4cn(CCCCn5c(-c6cccc(OS(=O)(=O)O)c6)nc6ccccc6c5=O)nn4)c3)c(OS(=O)(=O)O)c(=O)c12`, on Coagulation factor XI [1], the IC50 was > 1000 µM.

Consider `CC(=O)Oc1cc(OS(=O)(=O)O)cc(-c2nc3ccccc3c(=O)n2CCCCn2cc(Cn3c(-c4cc(OS(=O)(=O)O)cc(OS(=O)(=O)O)c4)nc4ccccc4c3=O)nn2)c1`, for which, at Coagulation factor XI [1], it took 273 µM to reach half-maximal inhibition (IC50). The Efficacy on Coagulation factor XI [2] turned out to be 91%.

In the case of `O=c1c2ccccc2nc(-c2ccc(OS(=O)(=O)O)cc2)n1CCCCCCn1cc(Cn2c(-c3ccc(OS(=O)(=O)O)cc3)nc3ccccc3c2=O)nn1`, on Coagulation factor XI [1], the half-inhibitory concentration (IC50) is 52 µM. This compound also came in with an equilibrium dissociation constant (Kd) on Coagulation factor XI [3] of 38 µM. The values for the Activity with HEK293 [8], on Coagulation factor XI [9] and at Coagulation factor XI [10] were 4.9%, 6.3% and 4.2%, respectively. The inhibition result with HEK293 [11] and at Coagulation factor XI [14] was “Active” throughout. Further, the Ratio IC50 in the assay filed under Homo sapiens [12] was 5; in the assay filed under Homo sapiens [13], 2. Moreover, the 2aPTT with Plasma is 950 µM. For the same compound, the inhibition entry in assay [4], in [5], in assay [6] and in assay [7] was “inactive” in each case. In addition, the Efficacy on Coagulation factor XI [2] turned out to be 97%.

With `CC(=O)Oc1cccc(-c2nc3ccccc3c(=O)n2Cc2cn(CCCCn3c(-c4cccc(OS(=O)(=O)O)c4)nc4ccccc4c3=O)nn2)c1`, the half-maximal inhibitory concentration (IC50) against Coagulation factor XI [1] was > 1000 µM.

In the case of `O=c1c2ccccc2nc(-c2ccc(OS(=O)(=O)O)cc2)n1CCCCn1cc(Cn2c(-c3cccc(OS(=O)(=O)O)c3)nc3ccccc3c2=O)nn1`, the IC50 against Coagulation factor XI [1] stood at 159 µM. Further, the Efficacy at Coagulation factor XI [2] came to 88%.

In turn, `O=c1c2ccccc2nc(-c2cccc(OS(=O)(=O)O)c2)n1CCCCn1cc(Cn2c(-c3cc(OS(=O)(=O)O)cc(OS(=O)(=O)O)c3)nc3ccccc3c2=O)nn1` registered a concentration for half-maximal inhibition (IC50) against Coagulation factor XI [1] of 213 µM. On Coagulation factor XI [2], the Efficacy amounted to 93%.

Consider `O=c1c2ccccc2nc(-c2cc(OS(=O)(=O)O)cc(OS(=O)(=O)O)c2)n1CCCCn1cc(Cn2c(-c3cc(OS(=O)(=O)O)cc(OS(=O)(=O)O)c3)nc3ccccc3c2=O)nn1`, for which, at Coagulation factor XI [1], the IC50 is > 1000 µM.

`O=c1c2ccccc2nc(-c2ccc(OS(=O)(=O)O)cc2)n1CCCCCn1cc(Cn2c(-c3ccc(OS(=O)(=O)O)cc3)nc3ccccc3c2=O)nn1` showed an IC50 against Coagulation factor XI [1] of 59 µM. On Coagulation factor XI [3], this compound showed a Kd of 37 µM. Besides, the 2aPTT in the assay with Plasma is 1062 µM. Besides, the inhibition result in [4], in assay [5], in assay [6] and in assay [7] was “inactive” in each case. Besides, the Efficacy at Coagulation factor XI [2] was determined as 89%.

On Coagulation factor XI [1], `COc1cc(-c2nc3ccccc3c(=O)n2CCCCn2cc(COc3cc(-c4oc5cc(OS(=O)(=O)O)cc(OC)c5c(=O)c4OS(=O)(=O)O)ccc3OS(=O)(=O)O)nn2)ccc1OS(=O)(=O)O` displayed an IC50 of 216 µM. In addition, the Efficacy at Coagulation factor XI [2] amounted to 50%.

Take `O=c1c2ccccc2nc(-c2cccc(OS(=O)(=O)O)c2)n1CCCCn1cc(Cn2c(-c3cccc(OS(=O)(=O)O)c3)nc3ccccc3c2=O)nn1`: the 50% inhibitory concentration (IC50) at Coagulation factor XI [1] turned out to be 102 µM. The Efficacy at Coagulation factor XI [2] was 100%.
